Laboratory results: PubChem BioAssay
Calls of active or inactive are those of the source.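 The calls were made as follows, unless noted: active = GFP response above 150% of the DMSO level; inconclusive = fewer than 70 events counted for a yeast strain; inactive = the rest.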

How the values were obtained:
[1] = hit retest on RPL19A-GFP reporter strain – cell-based, S. cerevisiae, flow cytometry, cherry picks, mother/daughter gates, confirmation (AID 2270;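 active = GFP response below 50% of the DMSO control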); conditions: 3 h, at 10 µM, stronger effect = lower value, 100 = same GFP as DMSO wells
[2] = yeast TOR pathway reporter LAP4-GFP change – cell-based, cherry picks, flow cytometry, mother/daughter gates, confirmation (AID 2271;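 active = GFP response above 150% of the DMSO control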;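 also: ratio of sample to DMSO plate mean so 100% equals DMSO level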); conditions: S. cerevisiae LAP4-GFP strain, 3 h, at 10 µM, stronger effect = higher value, 100 means same as DMSO control
Method in brief: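 System: Alexa 633-stained baker's yeast GFP-fusion strain; quantity: 0.2 OD600 cells; timing: compound exposure 3 h at 30 °C, end-over-end rotation; detection: HT flow cytometry, GFP fluorescence channel; measure: per-gate (all, mother, daughter) GFP response vs DMSO; control set: DMSO-only negative wells, rapamycin 400 ng/mL positive wells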

[3] = TOR pathway reporter MEP2-GFP, retest of hits – S. cerevisiae, flow cytometry GFP, cherry picks, confirmation (AID 2272;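 active = GFP response above 150% of the DMSO control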;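 also: ratio of well signal to plate DMSO mean so 100% equals DMSO level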); conditions: S. cerevisiae MEP2-GFP strain, 3 h, at 10 µM, stronger effect = higher value
[4] = yeast AGP1-GFP fluorescence change, single-dose – cell-based, flow cytometry, S. cerevisiae, cherry picks, confirmation (AID 2273);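 also: median GFP channel fluorescence over the whole cell population gate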; conditions: S. cerevisiae AGP1-GFP strain, 3 h, at 10 µM
[5] = TOR pathway CIT2 reporter hit retest – S. cerevisiae, GFP fusion, cherry picks, mother/daughter gates, confirmation (AID 2274); conditions: S. cerevisiae CIT2-GFP strain, flow cytometry, 3 h, at 10 µM, stronger effect = higher value
[6] = measured here: daughter cell gate
[7] = measured here: mother cell gate
[8] = measured here: daughter cell gate response
[9] = measured here: mother cell gate response

| Structure (SMILES) | GFP response vs DMSO [1] | GFP response vs DMSO [1, 6] [%] | GFP response vs DMSO [1, 7] [%] | GFP response relative to DMSO [2] | GFP response relative to DMSO [2, 8] [%] | GFP response relative to DMSO [2, 9] [%] | GFP response vs DMSO [3] | GFP response, % of DMSO [4] | GFP response, % of DMSO [5] | GFP response, % of DMSO [5, 6] [%] | GFP response, % of DMSO [5, 7] [%] |
| --- | --- | --- | --- | --- | --- | --- | --- | --- | --- | --- | --- |
| COc1ccccc1OCC(=O)Sc1ccc(C)cc1 | 95.3% (inactive) | 96.7 | 92.3 | 113% (inactive) | 110 | 113 | 120% (inactive) | 99.3% (inactive) | 97.2% (inactive) | 99.3 | 93.8 |
| CC(=O)c1sc2nc(C)c3c(c2c1N)CCCC3 | 89.4% (inactive) | 88.5 | 89.3 | 111% (inactive) | 104 | 115 | 101% (inactive) | 98.2% (inactive) | 91.7% (inactive) | 88.7 | 92.6 |
| COc1ccccc1N=Cc1nc(-c2ccccc2)oc1OC(C)=O | 98.2% (inactive) | 96.9 | 98.3 | 103% (inactive) | 101 | 106 | 101% (inactive) | 70.7% (inactive) | 90.1% (inactive) | 88.4 | 90.7 |
| Cc1ccc(-n2ncc(C#N)c2/N=C/N(C)C)cc1 | 103% (inactive) | 101 | 103 | 101% (inactive) | 101 | 103 | 107% (inactive) | 94.2% (inactive) | 94.4% (inactive) | 92 | 79.7 |
| Cc1cc(O)c(C(=O)/C=C/c2ccc(C(C)C)cc2)c(=O)o1 | 95.4% (inactive) | 93.9 | 96.6 | 104% (inactive) | 104 | 106 | 96.2% (inactive) | 100% (inactive) | 98.3% (inactive) | 99.1 | 97.3 |
| Clc1ccc(Nc2ncnc3ccc(Br)cc23)cc1 | 98.4% (inactive) | 89.5 | 99 | 122% (inactive) | 102 | 124 | 95.4% (inactive) | 86.2% (inactive) | 86.3% (inactive) | 83.5 | 84 |
| Cn1cnc([N+](=O)[O-])c1S(=O)(=O)c1cccc(Cl)c1 | 103% (inactive) | 99.9 | 100 | 107% (inactive) | 104 | 108 | 103% (inactive) | 113% (inactive) | 118% (inactive) | 119 | 113 |
| O=S(=O)(c1ccccc1)c1ccc(C(F)(F)F)cn1 | 97.6% (inactive) | 98.3 | 97.8 | 96.1% (inactive) | 95.1 | 95.1 | 101% (inactive) | 101% (inactive) | 95.9% (inactive) | 96.8 | 95.7 |
| Cn1ncc(N2CCN(S(=O)(=O)c3ccc(Br)cc3)CC2)c(Cl)c1=O | 98.2% (inactive) | 97.9 | 98.7 | 96.7% (inactive) | 96 | 95.1 | 107% (inactive) | 99.3% (inactive) | 98.3% (inactive) | 101 | 97.3 |
| COCc1nnc(NC(=O)c2ccc(S(=O)(=O)N(C)c3ccccc3)cc2)o1 | 96.8% (inactive) | 96.6 | 97.1 | 101% (inactive) | 99.2 | 98.3 | 100% (inactive) | 92.5% (inactive) | 96.9% (inactive) | 97.2 | 97.3 |
| Cc1cccc(NC(=O)CC2SC(=O)N(c3ccccc3)C2=O)c1 (stereo not drawn) | 96.6% (inactive) | 99.4 | 93 | 126% (inactive) | 128 | 126 | 109% (inactive) | 93.9% (inactive) | 104% (inactive) | 106 | 97.3 |
| Cc1cccc(CN2CCSc3sccc3C2=O)c1 | 96.8% (inactive) | 95.7 | 96.5 | 125% (inactive) | 127 | 126 | 131% (inactive) | 98.2% (inactive) | 112% (inactive) | 114 | 109 |
| COc1ccc([N+](=O)[O-])c(S(=O)(=O)c2ccc(Cl)cc2)n1 | 84.5% (inactive) | 54.7 | 74.7 | 333% (active) | 173 | 309 | 136% (inactive) | 131% (inactive) | 93.4% (inactive) | 100 | 78.8 |
| Fc1cccc(Cl)c1Cn1ncc2ccccc21 | 97.6% (inactive) | 96.1 | 96.3 | 102% (inactive) | 99.1 | 100 | 99% (inactive) | 101% (inactive) | 97.3% (inactive) | 97.4 | 96.8 |
| CCOc1cc(/C=C2\N=C(C)OC2=O)cc(Br)c1OCC(=O)OC | 98.2% (inactive) | 100 | 96.9 | 133% (inactive) | 128 | 134 | 102% (inactive) | 94% (inactive) | 99.3% (inactive) | 102 | 94.5 |
| O=C(CSCc1cccc(Br)c1)N=Nc1c(O)[nH]c2ccccc12 | 76.9% (inactive) | 67.8 | 73 | 126% (inactive) | 102 | 126 | 124% (inactive) | 137% (inactive) | 130% (inactive) | 110 | 129 |
| O=C(COC(=O)c1n[nH]c2ccccc12)c1cc(F)ccc1F | 99.5% (inactive) | 99 | 101 | 97.4% (inactive) | 98.7 | 98.3 | 97.8% (inactive) | 97.6% (inactive) | 97.8% (inactive) | 96.5 | 99.8 |

| Structure (SMILES) | GFP response vs DMSO [1] | GFP response vs DMSO [1, 6] [%] | GFP response vs DMSO [1, 7] [%] | GFP response relative to DMSO [2] | GFP response relative to DMSO [2, 8] [%] | GFP response relative to DMSO [2, 9] [%] | GFP response vs DMSO [3] | GFP response, % of DMSO [4] | GFP response, % of DMSO [5] | GFP response, % of DMSO [5, 6] [%] | GFP response, % of DMSO [5, 7] [%] |
| --- | --- | --- | --- | --- | --- | --- | --- | --- | --- | --- | --- |
| COc1ccccc1C(=O)N1CCN(c2cccc(C(F)(F)F)c2)CC1 | 96.2% (inactive) | 97.3 | 97.4 | 95.3% (inactive) | 96.5 | 94.6 | 99.5% (inactive) | 98.9% (inactive) | 99.3% (inactive) | 100 | 100 |
| CCc1ccccc1OCc1nnc(N)s1 | 101% (inactive) | 98.8 | 102 | 98.2% (inactive) | 99.1 | 97.3 | 101% (inactive) | 102% (inactive) | 100% (inactive) | 101 | 99.3 |
| Cc1ccc(NC(=O)c2ccc([N+](=O)[O-])o2)cc1C | 100% (inactive) | 104 | 95.8 | 128% (inactive) | 111 | 127 | 110% (inactive) | 99.8% (inactive) | 100% (inactive) | 105 | 96 |
| COc1ccc(CCNC2=C(Cl)C(=O)N(CCc3ccc(OC)c(OC)c3)C2=O)cc1OC | 99.1% (inactive) | 98.5 | 99.3 | 100% (inactive) | 99.3 | 100 | 108% (inactive) | 101% (inactive) | 95% (inactive) | 98.3 | 93.3 |
| CC(=O)Nc1ccc(NC(=O)CSc2ncc(C(=O)Nc3ccccc3)c(=O)n2C)cc1 | 96.6% (inactive) | 97.1 | 99.1 | 97% (inactive) | 97.5 | 97.3 | 96.8% (inactive) | 103% (inactive) | 105% (inactive) | 103 | 104 |
| CC(=O)Oc1oc(-c2ccccc2)nc1C=Nc1ccccc1 | 102% (inactive) | 101 | 98.6 | 126% (inactive) | 119 | 130 | 97.2% (inactive) | 95.2% (inactive) | 90.3% (inactive) | 92.3 | 89.3 |
| COc1ccccc1CNc1nc(S(=O)(=O)c2ccccc2)c(Cl)s1 | 97.3% (inactive) | 97.8 | 96.5 | 108% (inactive) | 104 | 109 | 95.2% (inactive) | 105% (inactive) | 97.2% (inactive) | 97.6 | 97.1 |
| CCOCCCNC(=O)/C(C#N)=C/c1ccc([N+](=O)[O-])o1 | 118% (inactive) | 91.2 | 87.9 | 212% (active) | 132 | 129 | 285% (active) | 122% (inactive) | 182% (active) | 114 | 110 |
| O=C(OCc1ccco1)c1ccc(S(=O)(=O)N2CCCCC2)cc1 | 101% (inactive) | 97.9 | 101 | 98.2% (inactive) | 97.5 | 98.4 | 99% (inactive) | 96.1% (inactive) | 102% (inactive) | 99.2 | 91.9 |
| CC(NC(=O)C1CCC(CNS(=O)(=O)c2ccccc2)CC1)c1ccccc1 (stereo not drawn) | 101% (inactive) | 102 | 101 | 100% (inactive) | 102 | 99.5 | 104% (inactive) | 107% (inactive) | 99.3% (inactive) | 100 | 96.8 |
| Cc1nnc(NC(=O)c2ccc(S(=O)(=O)N(C)Cc3ccccc3)cc2)o1 | 98.4% (inactive) | 98.1 | 98.2 | 101% (inactive) | 99.2 | 101 | 102% (inactive) | 91.2% (inactive) | 103% (inactive) | 101 | 102 |
| O=C(CSc1cccc[n+]1[O-])CSc1cccc[n+]1[O-] | 97.8% (inactive) | 101 | 95 | 119% (inactive) | 116 | 120 | 103% (inactive) | 103% (inactive) | 97.2% (inactive) | 101 | 98.2 |
| COc1ccc(NC(=O)/C(C#N)=C/c2ncc([N+](=O)[O-])n2C)c(OC)c1 | 97.2% (inactive) | 95.1 | 99.8 | 151% (active) | 138 | 162 | 169% (inactive) | 99.5% (inactive) | 134% (inactive) | 132 | 136 |
| Cc1ccccc1NC(=O)c1ccccc1O | 94% (inactive) | 92.9 | 94 | 106% (inactive) | 101 | 108 | 101% (inactive) | 93.8% (inactive) | 100% (inactive) | 97.4 | 98.1 |
| Oc1c(CN2CCCCC2)cc(Br)c2cccnc12 | 106% (inactive) | 103 | 105 | 208% (active) | 181 | 208 | 118% (inactive) | 96.7% (inactive) | 102% (inactive) | 104 | 91 |
| COc1ccc(C2CC(c3c(-c4ccccc4)c4cc(Cl)ccc4[nH]c3=O)=NN2S(C)(=O)=O)cc1 (stereo not drawn) | 100% (inactive) | 99.1 | 102 | 99.2% (inactive) | 97.6 | 97.2 | 100% (inactive) | 99.9% (inactive) | 99.7% (inactive) | 101 | 99.7 |
